Holding throughout (type): functional
In test [1] the test system is Staphylococcus aureus. As to the kind of experiment: Antimicrobial activity against Staphylococcus aureus after 24 hrs by twofold serial broth dilution technique. Summed up: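 S. aureus (ATCC 6538) cultured in eugon broth. Twofold serial broth dilution covering 0.20–100 μg/ml. Incubation at 37° for 24 h. MIC is the lowest concentration with no growth. Streptomycin sulfate served as standard control.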

Test [2] relates to Bacillus subtilis. As to the kind of experiment: Antimicrobial activity against Bacillus subtilis after 24 hrs by twofold serial broth dilution technique. The method in brief:
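B. subtilis (ATCC 6633) cultured in eugon broth. MIC by twofold serial broth dilution, compounds tested over 0.20–100 μg/ml. Tubes incubated at 30°, read after 24 h. MIC taken as the lowest concentration inhibiting growth. Streptomycin sulfate as standard control.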
On the technique in general: Dilution methods test growth across graded concentrations, often in twofold steps.

In test [3] the test system is Mycolicibacterium smegmatis. Kind of test: Antimicrobial activity against Mycobacterium smegmatis after 48 hrs by twofold serial broth dilution technique. Summed up: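 Mycobacterium smegmatis (ATCC 607) grown in eugon broth. Twofold serial broth dilution from 0.20 to 100 μg/ml, tubes kept at 37°, MIC read after 48 h as the lowest concentration preventing growth. Streptomycin sulfate included as standard control.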

Our source for the MIC values is ChEMBL document CHEMBL1158986, “New antimicrobial filicinic acid derivatives from Hypericum drummondii” (1991).

≈ marks a conversion by molar mass, not a printed value.

`CN[C@@H]1[C@H](O[C@H]2[C@H](O[C@H]3[C@H](O)[C@@H](O)[C@H](N=C(N)N)[C@@H](O)[C@@H]3N=C(N)N)O[C@@H](C)[C@]2(O)C=O)O[C@@H](CO)[C@H](O)[C@H]1O` [STREPTOMYCIN]: the values for the MIC in test [1], in test [2] and in test [3] were 12.5 µg/mL (≈ 21.5 µM), 0.78 µg/mL (≈ 1.34 µM) and 1.56 µg/mL (≈ 2.68 µM), respectively.
On the same counts, the results for `CC(=O)C1=C(O)C(C)(CC=C(C)C)C(O)=C(Cc2c(O)c(C(C)=O)c(O)c3c2OC(C)(C)C=C3)C1=O` (stereo not given) [ISODRUMMONDIN D] are 0.78 µg/mL (≈ 1.57 µM), 0.2 µg/mL (≈ 0.403 µM) and 1.56 µg/mL (≈ 3.14 µM).
For the compound `CC(=O)C1=C(O)C(C)(CC=C(C)C)C(O)=C(Cc2c(O)c(CC=C(C)C)c(O)c(C(C)=O)c2O)C1=O` (stereo not given) [DRUMMONDIN F], the MIC in test [1] amounted to 0.78 µg/mL (≈ 1.56 µM); in test [2] it was 0.78 µg/mL (≈ 1.56 µM); in test [3], 1.56 µg/mL (≈ 3.13 µM).
For `CC(=O)C1=C(O)C(C)(CC=C(C)C)C(O)=C(Cc2c(OCC=C(C)C)cc(O)c(C(C)=O)c2O)C1=O` (stereo not given) [DRUMMONDIN E], the figures for the MIC in test [1], in test [2] and in test [3] were 0.39 µg/mL (≈ 0.782 µM), 0.2 µg/mL (≈ 0.401 µM) and 3.12 µg/mL (≈ 6.26 µM), respectively.
The matching figures for `CC(=O)C1=C(O)C(C)(CC=C(C)C)C(O)=C(Cc2c(O)c3c(c(C(C)=O)c2O)OC(C)(C)C=C3)C1=O` (stereo not given) [DRUMMONDIN D]: 0.78 µg/mL (≈ 1.57 µM), 0.39 µg/mL (≈ 0.785 µM) and 1.56 µg/mL (≈ 3.14 µM).

In general, MIC refers to the lowest concentration found to suppress growth. A high value points to weaker potency.
